The viability is a read-out of living cells in per cent, often relative to untreated cells. In general, inhibition refers to the relative decrease from the control value, in per cent.

Each structure is given as a SMILES string. The source made the active and inactive calls.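 How the source made its calls, unless noted: active means viability at or below 10% of carrier control in both of two separate runs; inconclusive means viability at or below 10% in only one of the two runs; inactive means the rest.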

The values that follow come from PubChem BioAssay.

The nature of experiment [1]: reduced viability of SK-BR-3 breast cancer cells – cell-based, 24 h, human, pilot screen (AID 572).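 Further: compound exposure lasted between 18 and 24 h rather than exactly 24 h; 100% = carrier-treated control wells.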 The note with it: SK-BR-3 viability, CellTiter-Glo luminescence, at 10 µM, stronger effect = lower value. (Cellular ATP, detected with luciferase, serves as a proxy for viable cell number.)
Experiment [2] can be described thus: HUVEC growth inhibition – cell-based, human, primary screen (AID 575;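 active means viability at or below 30% in both replicate assays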;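 further: 100% = median of untreated cell wells with 0.1% DMSO on each plate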). The note with it: HUVEC proliferation, CellTiter-Glo luminescence, 72 h; at 10 µM; stronger effect = lower value. The gist of the method: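 Timing: 72 h treatment at 37 °C; material: HUVEC primary cells; technique: CellTiter-Glo luminescence measuring cellular ATP; controls: vehicle and MePR control wells; measure: percent of median DMSO-control luminescence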

Experiment [3] in a line: H69AR cell proliferation blockers – human, duplicate replicates, primary screen (AID 580;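 active means viability at or under a set limit in both replicates, limit being median viability minus 3 SD, cut at about 48% in these data, passing the limit was not always enough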;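 further: 100% = mean luminescence of untreated wells and 0% = no signal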). The following applies: H69AR lung tumor cells viability, ATP luminescence, 72 h; at 10 µM; stronger effect = lower value.
Experiment [4] can be described thus: MRP1 drug-resistance reversers in H69AR cells – cell-based, doxorubicin co-treatment, pilot screen (AID 601;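 active means viability loss from added drug above about 55%, and viability with drug at most 40%, in both replicates, limit read from the data, passing the limit was not always enough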). The following applies: CellTiter-Glo, 72 h, at 10 µM; for differential viability (reversal): stronger effect = higher value.
A short description of experiment [5]: yeast transport mutant growth inhibition pilot in 384-well plates, post-Golgi transport modulator project (AID 636; in the data active means inhibition above about 31%). The note with it: absorbance 615 nm, about 18 h, stronger effect = higher value.
A short description of experiment [6]: growth suppression of yeast trafficking mutant, preliminary HTS, modulators of trafficking downstream of Golgi apparatus project, 1536-format plate, OD 615 nm (AID 637; in the data active means inhibition above about 30%). The following applies: yeast transport mutant growth, absorbance 615 nm, 18 h; stronger effect = higher value.
Where [7] appears, read: H69AR cells + 2 uM doxorubicin, measured here: viability with 2 uM doxorubicin, stronger effect = lower value.
[8] abbreviates: H69AR cells, compound alone cytotoxicity.

For `O=C(Nc1ccc(Cl)c(C(F)(F)F)c1)N1CCCC(O)C1` (stereo unspecified), the viability in experiment [1] was 98% (inactive); in experiment [2] it was 107% (inactive); in experiment [3], 105% (inactive); in experiment [4] (setting [7]), 83.6%; in experiment [4] (setting [8]) it was 105%. Further, in experiment [4] (H69AR cells + 2 uM doxorubicin), the differential viability (reversal) is 20.9% (inactive). Also, the inhibition in experiment [5] was -0.78% (inactive); in experiment [6] it was -6.23% (inactive).
Turning to `C=CCc1ccccc1OCC(O)CN1CCN(Cc2ccc3c(c2)OCO3)CC1` (stereo unspecified), the viability in experiment [1] was 101% (inactive); in experiment [2] it was 73.8% (inactive); in experiment [3] it was 70.1% (inactive); in experiment [4] (setting [7]) it was 76%; in experiment [4] (setting [8]), 70.1%. The differential viability (reversal) in experiment [4] (H69AR cells + 2 uM doxorubicin) was -5.96% (inactive). Also, the inhibition was 59.1% (active) in experiment [5] and 58.4% (active) in experiment [6].
As for `COC(=O)c1sc(N)c(C(=O)OC)c1COC(=O)C1CC(=O)N(Cc2ccco2)C1` (stereo unspecified), the viability was 84% (inactive) in experiment [1]; 103% (inactive) in experiment [2]; 72.8% (inactive) in experiment [3]; 78.9% in experiment [4] (setting [7]); 72.8% in experiment [4] (setting [8]). Besides, in experiment [4] (H69AR cells + 2 uM doxorubicin), the differential viability (reversal) is -6.05% (inactive). Besides, the inhibition in experiment [5] was -4.19% (inactive); in experiment [6] it was -2.18% (inactive).
On to `Cc1nnc(C)c2c(C)n(Cc3ccc4c(c3)OCO4)c(C)c12`, for which the viability in experiment [1] is 76% (inactive); in experiment [2], 91% (inactive); in experiment [3], 80.9% (inactive); in experiment [4] (setting [7]) it was 74.8%; in experiment [4] (setting [8]), 80.9%. The differential viability (reversal) in experiment [4] (H69AR cells + 2 uM doxorubicin) is 6.03% (inactive). Moreover, the inhibition was -0.55% (inactive) in experiment [5] and 24.5% (inactive) in experiment [6].
Turning to `COc1ccccc1NC1=NC(c2ccc(Cl)cc2)N=C(N)N1` (stereo unspecified), the viability in experiment [1] was 91% (inactive); in experiment [2] it was 68.2% (inactive); in experiment [3] it was 10% (active); in experiment [4] (setting [7]), 40.5%; in experiment [4] (setting [8]), 10%. Moreover, in experiment [4] (H69AR cells + 2 uM doxorubicin), the differential viability (reversal) was -30.4% (inactive). The figures for the inhibition in experiment [5] and in experiment [6] were -5.27% (inactive) and 0% (inactive), respectively.
With `CN1CCN(c2nc3c(c(=O)n(C)c(=O)n3C)n2Cc2cccc3ccccc23)CC1`, the viability in experiment [1] was 129% (inactive); in experiment [2] it was 77.5% (inactive); in experiment [3], 84% (inactive); in experiment [4] (setting [7]) it was 57.4%; in experiment [4] (setting [8]), 84%. Moreover, in experiment [4] (H69AR cells + 2 uM doxorubicin), the differential viability (reversal) is 26.6% (inactive). The inhibition in experiment [5] is 0% (inactive); in experiment [6], 0.16% (inactive).
Take `COC(=O)CCC(NC(=O)c1cc(-c2ccc3c(c2)OCCO3)oc1C)C(=O)OC` (stereo unspecified): the viability is 91% (inactive) in experiment [1]; 74.8% (inactive) in experiment [2]; 85.3% (inactive) in experiment [3]; 81.9% in experiment [4] (setting [7]); 85.3% in experiment [4] (setting [8]). Further, the differential viability (reversal) in experiment [4] (H69AR cells + 2 uM doxorubicin) was 3.48% (inactive). Also, the inhibition in experiment [5] was -6.44% (inactive); in experiment [6] it was 0.81% (inactive).
Consider `COc1ccc(Cl)cc1NC(=O)CSc1nncn1-c1cccnc1`, for which the viability was 92% (inactive) in experiment [1]; 102% (inactive) in experiment [2]; 88.3% (inactive) in experiment [3]; 86.3% in experiment [4] (setting [7]); 88.3% in experiment [4] (setting [8]). Also, the differential viability (reversal) in experiment [4] (H69AR cells + 2 uM doxorubicin) is 2.01% (inactive). Moreover, the inhibition in experiment [5] was -7.07% (inactive); in experiment [6], -3.27% (inactive).
Regarding `Cc1occc1C(=O)Nc1nnc(C2CCCCC2)s1`, the viability in experiment [1] was 109% (inactive); in experiment [2] it was 93.1% (inactive); in experiment [3], 93.7% (inactive); in experiment [4] (setting [7]) it was 79.6%; in experiment [4] (setting [8]), 93.7%. In experiment [4] (H69AR cells + 2 uM doxorubicin), the differential viability (reversal) was 14.1% (inactive). Also, the inhibition is -2.74% (inactive) in experiment [5] and 10.7% (inactive) in experiment [6].
With `Cc1cc(C)n(C(=O)C23CC4CC(CC(C4)C2)C3)n1`, the viability in experiment [1] is 106% (inactive); in experiment [2], 85.9% (inactive); in experiment [3] it was 99.3% (inactive); in experiment [4] (setting [7]), 96.1%; in experiment [4] (setting [8]) it was 99.3%. In experiment [4] (H69AR cells + 2 uM doxorubicin), the differential viability (reversal) was 3.23% (inactive). Also, the inhibition in experiment [5] was -8.36% (inactive); in experiment [6], -5.32% (inactive).
As for `Cc1cccc(C)c1NC(=O)COC(=O)c1nonc1N`, the viability in experiment [1] is 79% (inactive); in experiment [2], 108% (inactive); in experiment [3], 98.9% (inactive); in experiment [4] (setting [7]) it was 94.3%; in experiment [4] (setting [8]), 98.9%. Besides, in experiment [4] (H69AR cells + 2 uM doxorubicin), the differential viability (reversal) was 4.63% (inactive). The inhibition in experiment [5] is -4.13% (inactive); in experiment [6] it was -7.09% (inactive).
For the compound `Cc1cc(C)nc(SCCS(=O)Cc2ccc(Cl)cc2)n1` (stereo unspecified), the viability is 102% (inactive) in experiment [1]; 99.4% (inactive) in experiment [2]; 96.2% (inactive) in experiment [3]; 91.5% in experiment [4] (setting [7]); 96.2% in experiment [4] (setting [8]). The differential viability (reversal) in experiment [4] (H69AR cells + 2 uM doxorubicin) was 4.69% (inactive). Also, the figures for the inhibition in experiment [5] and in experiment [6] were -2.34% (inactive) and -3.11% (inactive), respectively.
